Laboratory results as given in ChEMBL document CHEMBL5104216, “Fragment-Sized Thiazoles in Fragment-Based Drug Discovery Campaigns: Friend or Foe?” (ACS Med Chem Lett, 2022).

What was measured:
[1] = Redox activity of compound assessed as redox index at 100 uM in presence of 1 mM DTT measured by HRP-PR assay; type: physicochemical
Outline: (§1)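 H2O2 from redox cycling, with or without DTT, detected with horseradish peroxidase-phenol red (HRP-PR).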

[2] = target: UDP-N-acetylglucosamine 1-carboxyvinyltransferase (Escherichia coli K-12) (UniProt P0A749); assay: Inhibition of recombinant Escherichia coli MurA assessed as residual activity at 500 uM using UDP-N-acetylglucosamine as substrate preincubated for 30 mins followed by substrate addition and measured by malachite green based colorimetric assay relative to control
Chain of UDP-N-acetylglucosamine 1-carboxyvinyltransferase (Escherichia coli K-12) (P0A749 whole entry): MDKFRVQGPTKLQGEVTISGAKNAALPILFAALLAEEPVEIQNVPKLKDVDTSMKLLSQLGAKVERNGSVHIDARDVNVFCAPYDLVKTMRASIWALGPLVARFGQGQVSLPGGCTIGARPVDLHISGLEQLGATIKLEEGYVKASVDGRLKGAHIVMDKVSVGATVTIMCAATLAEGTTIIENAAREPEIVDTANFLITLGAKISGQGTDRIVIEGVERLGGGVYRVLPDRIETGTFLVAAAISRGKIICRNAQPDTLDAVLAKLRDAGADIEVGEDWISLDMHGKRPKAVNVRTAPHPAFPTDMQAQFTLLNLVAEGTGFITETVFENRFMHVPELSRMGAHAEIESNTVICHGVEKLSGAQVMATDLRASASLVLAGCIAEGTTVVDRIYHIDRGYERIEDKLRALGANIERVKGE
Outline: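 E. coli MurA at 500–625 μM with 30 min preincubation before substrate addition. Malachite green colorimetric read-out. Activity threshold was <50% residual activity.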

[3] = Redox activity of compound assessed as redox index at 100 uM in presence of 100 uM TCEP measured by H2DCFDA assay; type: physicochemical
Outline: (§2)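 Reactive oxygen species, with or without the reducing agent TCEP, detected with the fluorescent probe H2DCFDA. Compound spectral interference (autofluorescence) checked under the assay conditions.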

[4] = target: UDP-N-acetylglucosamine 1-carboxyvinyltransferase (Escherichia coli K-12) (UniProt P0A749); assay: Inhibition of recombinant Escherichia coli MurA assessed as residual activity at 500 uM using UDP-N-acetylglucosamine as substrate and measured by malachite green based colorimetric assay relative to control
Outline: (§3)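 Screened at 500–625 μM with malachite green colorimetric read-out. Activity threshold was <50% residual activity.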

[5] = test system: Mycobacterium tuberculosis; assay: Inhibition of Mycobacterium tuberculosis MetAP1a assessed as residual activity at 625 uM using L-methionine 7-amido-4-methylcoumarin as fluorogenic substrate and measured by fluorescence based assay
Outline: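 Kinetic fluorescence assay in which the enzyme hydrolyses L-methionine 7-amido-4-methylcoumarin to fluorescent 7-amino-4-methylcoumarin. Compounds were tested at 500–625 μM, and activity was called at <50% residual activity. Spectral interference was checked by measuring absorbance at the excitation and emission wavelengths and compound autofluorescence.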

[6] = target: D-alanine--D-alanine ligase B (Escherichia coli K-12) (UniProt P07862); assay: Inhibition of recombinant Escherichia coli DdlB assessed as residual activity at 500 uM using D-alanine as substrate incubated for 20 mins and measured by malachite green based colorimetric assay relative to control; outline: as §3
[7] = target: UDP-N-acetylglucosamine 1-carboxyvinyltransferase (Escherichia coli K-12) (UniProt P0A749); assay: Inhibition of recombinant Escherichia coli MurA assessed as residual activity at 500 uM using UDP-N-acetylglucosamine as substrate preincubated for 30 mins in presence of 1 mM DTT followed by substrate addition and measured by malachite green based colorimetric assay relative to control
[8] = target: Replicase polyprotein 1ab (Severe acute respiratory syndrome coronavirus 2) (UniProt P0DTD1); assay: Inhibition of recombinant SARS-CoV-2 3CLpro expressed in Escherichia coli NiCo21(DE3) assessed as residual activity at 500 uM using DABCYL-KTSAVLQSGFRKME-EDANS as substrate preincubated for 30 mins in presence of 1mM DTT followed by substrate addition and measured by FRET assay relative to control
Outline: (§4)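 Kinetic fluorescence read-out of cleavage of a FRET substrate carrying a DABCYL–EDANS pair. Compounds were tested at 500–625 μM, and <50% residual activity was taken as the activity threshold. To exclude false positives, absorbance at the excitation and emission wavelengths and autofluorescence of the compounds were measured.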

[9] = Redox activity of compound assessed as redox index at 100 uM measured by H2DCFDA assay; type: physicochemical; outline: as §2
[10] = Redox activity of compound assessed as redox index at 10 uM measured by resazurin assay; type: physicochemical
Outline: (§5)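 Free radicals formed by redox cycling with DTT detected with resazurin by fluorimetric read-out. Spectral interference checked.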

[11] = target: Replicase polyprotein 1ab (Severe acute respiratory syndrome coronavirus 2) (UniProt P0DTD1); assay: Inhibition of recombinant SARS-CoV-2 3CLpro expressed in Escherichia coli NiCo21(DE3) assessed as residual activity at 500 uM using DABCYL-KTSAVLQSGFRKME-EDANS as substrate preincubated for 30 mins followed by substrate addition and measured by FRET assay relative to control; outline: as §4
[12] = Redox activity of compound assessed as redox index at 100 uM measured by HRP-PR assay; type: physicochemical; outline: as §1
[13] = Aqueous stability of the compound at pH 7.4 measured after 60 mins by spectrophotometric analysis; type: physicochemical; conditions: buffer, pH 7.4, 1 h
Outline: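 Followed by spectrophotometry as changes in the compound absorption spectrum over time in 50 mM Tris-HCl pH 7.4, 0.5 mM EDTA, read after 60 min in 96-well microplate format. Compounds with low absorbance were not evaluated.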

[14] = Redox activity of compound assessed as redox index at 1 uM measured by resazurin assay; type: physicochemical; outline: as §5

| SMILES | Activity_index [1] | Activity [2] | Activity_index [3] | Activity [4] | Activity [5] | Activity [6] | Activity [7] | Activity [8] | Activity_index [9] | Activity_index [10] | Activity [11] | Activity_index [12] | Stability [13] | Activity_index [14] |
| --- | --- | --- | --- | --- | --- | --- | --- | --- | --- | --- | --- | --- | --- | --- |
| COC(=O)c1csc(Br)n1 | 1 | 117% | 0.9 | 106% | 88.2% | 95% | 104% | 68.6% | 0.8 | 0.8 | 73.7% | 1 | Stable | 1.4 |
| COC(=O)c1cnc(Br)s1 | 1 | 93% | 1.1 | 96.6% | 99.2% | 96% | 102% | 92.9% | 1 | 1.1 | 100% | 1 | Stable | 1 |
| O=C(O)Cc1csc(Br)n1 | 1 | 72.1% | 1 | 105% | 86.1% | 103% | 106% | 68.6% | 0.9 | 1 | 77.1% | 1 | – | 0.9 |
| CC(=O)c1nc(C)cs1 | 1 | 93.9% | 0.8 | 102% | 136% | 92% | 93.5% | 78.4% | 1 | 0.9 | 106% | 1 | – | 0.9 |
| Clc1nccs1 | 1 | 0.8% | 0.9 | 18.9% | 122% | 93% | 107% | 73.8% | 1 | 0.9 | 23.1% | 1 | Stable | 1 |
| Nc1ccc(S(=O)(=O)Nc2nccs2)cc1 [SULFATHIAZOLE] | 1 | 82.3% | 1.1 | 96.5% | 94% | 94% | 100% | 74.2% | 1.2 | 1 | 71.7% | 1 | Stable | 0.9 |
| O=C(O)c1csc(Br)n1 | 1 | 96% | 1 | 102% | 81.7% | 92% | 101% | 73.7% | 1 | 0.9 | 73.6% | 1 | Stable | 0.9 |
| CCOC(=O)Cc1csc(Br)n1 | 1 | 66.7% | 0.9 | 86.7% | 89.6% | 95% | – | 70.8% | 1 | 0.9 | 72% | 1 | – | 0.9 |
| CCOC(=O)Cc1csc(N)n1 | 1 | 66.3% | 1 | 85.5% | 132% | 94% | 88.1% | 82.1% | 1.2 | 1 | 103% | 1 | Stable | 0.9 |
| N#Cc1cnc(NC(=O)CC(=O)O)s1 | 1 | 20.3% | 0.8 | 72.3% | 146% | 96% | 109% | 79.7% | 0.7 | 1 | 93.5% | 1 | Stable | 0.9 |
| Nc1nc(CC(=O)O)cs1 | 1 | 79.4% | 0.9 | 90.8% | 125% | 96% | 99.2% | 84.2% | 1.1 | 1 | 105% | 1.1 | Stable | 0.9 |
| Brc1cscn1 | 1 | 106% | 0.8 | 100% | 83.5% | 97% | 102% | 80.1% | 0.8 | 1 | 91.4% | 1 | – | 0.9 |
| CCOC(=O)c1csc(Br)n1 | 1 | 84% | 0.9 | 89.8% | 90.8% | 97% | 100% | 80.7% | 1 | 1 | 71.7% | 1 | Stable | 0.9 |
| COC(=O)C(=O)Nc1ncc(Br)s1 | 1 | 37.2% | 0.8 | 81.7% | 156% | 94% | 112% | 66.2% | 0.8 | 1.1 | 89.5% | 1 | Unstable | 0.9 |
| O=C(O)c1scnc1Br | 1 | 83.1% | 1.1 | 99.5% | 122% | 96% | 111% | 80.1% | 1.1 | 0.9 | 135% | 1 | Stable | 0.9 |
| Nc1nccs1 [AMINOTHIAZOLE] | 1 | 39.7% | 0.9 | 88% | 94.6% | 95% | 105% | 82.5% | 0.8 | 0.9 | 86.1% | 1 | Stable | 0.9 |
| Cc1nc(C(=O)O)cs1 | 1 | 1.6% | 1.6 | 7.2% | 73.9% | 92% | 105% | 78.7% | 0.9 | 1 | 3.4% | 1 | Stable | 0.9 |
| O=C(O)c1nc(Br)cs1 | 1 | 90% | 0.9 | 97.3% | 111% | 84% | 106% | 85.1% | 1 | 0.9 | 88.3% | 1 | – | 0.9 |
